Experimental data: PubChem BioAssay AID1483 (NMMLSC, 2009)
The other results are listed elsewhere or left out. The source made the active and inactive calls.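 The calls were made as follows: active = fluorescence beyond the plate control mean plus 3 SD, with a fluorescence-to-maximum score over 2 (cut at about 25 in these data); inactive = the rest.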

Assay: compound autofluorescence in ABCB1-expressing CCRF-Adr cells, confirmation, artefact control for ABC transporter inhibitor project, cell-based, 488/530 nm, flow cytometry (AID 1483)
Settings: compound autofluorescence 488/530 nm, at 6.6 µM, hits give high values
Method in brief: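 Test system: drug-resistant CCRF-Adr cells; Quantity: 3 million cells per mL, final in well; Benchmarks: DMSO control wells; Incubation: 10 min rotation at 25 °C; Compound: single test compound dose, 6.6 µM final; Probe or stimulus: no JC-1 substrate added, compound fluorescence only; Technique: flow cytometry, median green fluorescence at 530 ± 20 nm.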

**Q.** For `COc1ccc(C)cc1NC(=O)C(Sc1ccccc1)c1ccccc1` (stereo not drawn), which fluorescence is on record?
**A.** -2.64 (inactive)

**Q.** Which fluorescence does the source give for `CCN1/C(=C/c2ccc3ccc(C)cc3[n+]2CC)Sc2ccccc21` here?
**A.** 130 (active)

**Q.** Which fluorescence does the source give for `O=C(Cc1c[nH]c2ccccc12)N/N=C/c1cccc(F)c1` here?
**A.** 4.76 (inactive)

**Q.** For `CCOCC(=O)Nc1sc2c(c1C(=O)OCC)CCCC2`, which fluorescence is on record?
**A.** 0.31 (inactive)

**Q.** With `Cc1ccc(-n2c(SCC(=O)Nc3ncc(Cl)cc3Cl)nc3ccccc32)cc1` as the molecule, how does the fluorescence read?
**A.** -0.64 (inactive)

**Q.** For `CCOC(=O)c1sc(NC(=O)CSc2nnc(-c3ccco3)o2)c(C(=O)OCC)c1C`, which fluorescence is on record?
**A.** 0.61 (inactive)

**Q.** With `Cc1cccc2cc(CN(Cc3cccs3)C(c3nnnn3C3CCCC3)C(C)C)c(=O)[nH]c12` (stereo not drawn) as the molecule, how does the fluorescence read?
**A.** -4.84 (inactive)

**Q.** Which fluorescence does the source give for `C=CCn1c(SCCOc2ccc(OC)cc2)nnc1C(NC(=O)c1ccc(OC)cc1)C(C)C` (stereo not drawn) here?
**A.** 180 (active)

**Q.** With `C/C(=N\Nc1ncc(Cl)cc1Cl)c1ccc(S(=O)(=O)NCc2ccco2)cc1` as the molecule, how does the fluorescence read?
**A.** -2.49 (inactive)

**Q.** Which fluorescence does the source give for `Cc1ccc(OCC(O)CN2CCN(CC(O)COc3ccc(C)cc3Cl)CC2)c(Cl)c1` (stereo not drawn) here?
**A.** 22.4 (inactive)

**Q.** Which fluorescence does the source give for `COc1ccc(-n2c(C)cc(C(=O)COC(=O)c3cc(OC)c(OC)cc3NC(=O)c3cccs3)c2C)cc1` here?
**A.** 2.26 (inactive)

**Q.** Which fluorescence does the source give for `Cc1c(CCOC(=O)CC23CC4CC(CC(C)(C4)C2)C3)sc[n+]1Cc1ccc([N+](=O)[O-])cc1` here?
**A.** -2.94 (inactive)

**Q.** Which fluorescence does the source give for `COc1cccc(NC(=O)c2ccc(Cn3cc([N+](=O)[O-])cn3)o2)c1` here?
**A.** 5.61 (inactive)
